# Bioassay records (PubChem BioAssay)
# Shown are actives, neighbours in structure and some others; about 2.7% of the full set was active somewhere.
# RBBP9 inh: human RBBP9 inhibitors, primary screen, biochemical, fluorescence polarization, FP-Rh probe, HTS; Serine hydrolase RBBP9 (Homo sapiens), O75884; inhibition, % at 7.94 µM; recombinant RBBP9; AID 1515, 2009; 220,000 tested, 0.2% active;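 active means inhibition above the campaign mean of all tested compounds plus 3 SD, cut at about 14% in these data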
#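 System: RBBP9 protein / Quantity: 2.5 µM RBBP9 dispensing solution, before mixing / Also added: Serine-hydrolase probe FP-Rh, 375 nM pre-mixing / Dosing: 7.94 µM single dose, 0.794% DMSO / Timing: enzyme-compound preincubation 30 min, then probe labeling 45 min, 25 °C / Signal: FP readout at 525/598 nm / Controls: DMSO-treated enzyme wells and wells lacking RBBP9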
# Wee1 stabilizer: Wee1 degradation inhibitors, primary screen, cell-based, HeLa, Wee1K328M-luciferase, luminescence | HeLa Luc-Wee1K328M stability; 100% = proteasome inhibitor MG132 effect | AID 1321, 2008 | 220,000 tested, 1.2% active | reporter increase, % at 5 µM;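 active means activation above the mean of all tested compounds plus 3 SD, set per screening run, cut at about 8.8% in these data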;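 further: cells exposed to compound for 20 h before luminescence read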
# Target sequence (P30291 whole entry K328M): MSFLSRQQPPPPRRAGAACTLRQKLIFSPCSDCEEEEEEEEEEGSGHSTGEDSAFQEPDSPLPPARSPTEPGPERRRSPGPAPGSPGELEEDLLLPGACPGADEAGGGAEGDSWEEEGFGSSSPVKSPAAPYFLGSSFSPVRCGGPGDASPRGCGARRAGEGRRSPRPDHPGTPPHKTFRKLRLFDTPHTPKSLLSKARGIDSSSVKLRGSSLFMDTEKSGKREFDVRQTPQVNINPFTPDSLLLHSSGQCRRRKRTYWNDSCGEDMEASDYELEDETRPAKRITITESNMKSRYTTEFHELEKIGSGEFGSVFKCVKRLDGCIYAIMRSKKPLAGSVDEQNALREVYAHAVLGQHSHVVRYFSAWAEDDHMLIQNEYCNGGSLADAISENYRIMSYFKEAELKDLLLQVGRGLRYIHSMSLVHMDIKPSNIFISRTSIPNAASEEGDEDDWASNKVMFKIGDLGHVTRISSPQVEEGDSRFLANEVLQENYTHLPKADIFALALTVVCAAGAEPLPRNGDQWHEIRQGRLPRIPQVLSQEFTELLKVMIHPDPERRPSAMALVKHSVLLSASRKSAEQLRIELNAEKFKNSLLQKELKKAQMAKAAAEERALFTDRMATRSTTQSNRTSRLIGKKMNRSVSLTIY
# TNF death inh: inhibitors of TNF-alpha triggered necroptosis, primary screen, cell-based, Jurkat FADD-/-, single concentration; Jurkat FADD-/- TNF necroptosis rescue, ATP luminescence, 24 h; 0 = TNF only, 100 = no-TNF cells; activation (protection from cell death), % at 10 µM; 220,000 tested, 0.068% active; AID 463075, 2010;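 active means activation, meaning protection from cell death, of at least 50% relative to plate controls; inactive means activation below 50%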;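 further: necroptosis triggered by 40 ng/mL TNF-alpha added together with compound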
# PfM18AAP inh: PfM18AAP inhibitors, malaria aminopeptidase, primary screen, biochemical, QFRET, recombinant enzyme | H-Glu-NHMec fluorogenic cleavage | inhibition, % at 7.35 µM | 290,000 tested, 1.2% active | AID 1822, 2009;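 active means inhibition above the campaign mean inhibition over all tested compounds plus 3 SD, cut at about 28% in these data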
# p97 inhibitor: inhibitors of human p97 ATPase, primary screen, biochemical; 220,000 tested, 0.42% active; Transitional endoplasmic reticulum ATPase (Homo sapiens), P55072; inhibition, % at 8 µM; recombinant p97 ATPase, Kinase-Glo ATP luminescence, 3 h; AID 1481, 2009; in the data active means inhibition above about 15%
# L929 necroptosis: inhibitors of zVAD-triggered necroptosis, primary screen, L929 cells; L929 zVAD necroptosis rescue, ATP luminescence, 24 h; with zVAD 60 µM; viability rescue, % at 10 µM; 220,000 tested, 0.38% active;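 active means activation, scaled between plate controls, above about 75%, limit read from the data; inactive means activation under that limit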
# p97 inh conf: p97 ATPase inhibitors, retest, confirmation, biochemical; shares compounds with p97 inhibitor; recombinant p97 ATPase, Kinase-Glo ATP luminescence; inhibition, % at 8 µM; 760 tested, 44% active; AID 1517, 2009;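 active means percent inhibition of p97 ATPase above a set limit, the primary screen's mean plus 3 SD, cut at about 15% in these data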
# Hits are given with their value; - = inactive; . = not tested or not shown.
SMILES,RBBP9 inh,Wee1 stabilizer,TNF death inh,PfM18AAP inh,p97 inhibitor,L929 necroptosis,p97 inh conf
CC(C)Nc1ccc(Cl)cc1[N+](=O)[O-],-,-,-,-,-,-,.
C[C@@H](CSc1ccccc1)CN1CC[C@H](O)CCC1=O,.,.,.,-,.,.,.
CN(C)S(=O)(=O)c1ccc2c(c1)nc(CCC(=O)O)n2C,-,-,-,-,15.7,-,-
COC(=O)c1c(NC(=O)/C=C/C(=O)O)sc(Cc2ccccc2)c1C,-,-,-,-,15.3,-,23.4
COc1ccc(/C=N/NC(=O)Cn2ccnc2C)cc1OC,-,-,-,-,18,-,-
COc1ccc(C2=NOC(C(=O)NCc3cccs3)C2)cc1OC (centres undefined),-,-,-,-,-,-,.
N#Cc1ccncc1Sc1ccc(Cl)cc1,.,.,.,-,.,.,.
CC(NC(=O)Nc1ccc(O)cc1)(C(F)(F)F)C(F)(F)F,-,-,-,-,29.7,-,-
CN(CC1CCOCC1)C(=O)CC1C(=O)NCCN1Cc1ccc(F)c(F)c1 (centres undefined),.,.,.,-,.,.,.
COc1cccc(NC(=O)[C@H](C)NC(=O)C2CCN(S(=O)(=O)c3ccc(C)cc3)CC2)c1,-,-,-,-,-,-,.
CCc1nnc(NS(=O)(=O)c2ccc(NC(=S)Nc3ccc(F)cc3)cc2)s1,-,-,-,-,17,-,-
Cc1nc2ccccc2n1CC(=O)NCCN1CCCC1,-,-,-,-,35.4,-,-
Cc1ccc(C)n1Cc1ccc(C(=O)O)cc1,-,-,-,-,28,-,-
CCSCc1nnc(SCC(=O)Nc2ccc(OC)cc2)n1C,-,-,-,-,-,-,.
O=C(Nc1ccc(Cl)cc1)N1CCN(c2ccccc2)CC1,-,-,-,-,-,-,.
O=P(CCCO)(Cc1ccccc1)Cc1ccccc1,.,.,.,-,.,.,.
Cc1cc(N)c2cc(NC(=O)/C=C/c3ccccc3Cl)ccc2n1,-,-,-,-,24.2,-,22.6
CC1CCN(S(=O)(=O)c2ccc3c(c2)N(CC(=O)NCCN2C(C)CCCC2C)C(=O)CS3)CC1 (centres undefined),.,.,.,-,.,.,.
S=C1Cc2ccccc2N1,-,-,-,-,31.8,-,66.5
Cn1c(=O)c2[nH]c(-c3ccccc3)nc2n(C)c1=O,-,-,-,-,-,-,.
Cc1[nH]c2ccccc2c1/C=N/NC(=O)c1cc(-c2cccs2)[nH]n1,-,-,-,-,16,-,32
CSc1ccccc1NC(=O)c1cnc2n(c1=O)CCS2,-,-,-,-,-,-,.
O=C1NC(=S)S/C1=C\C=C\c1ccc([N+](=O)[O-])o1,-,-,-,-,45,-,18
O=C1CC(/C=C/c2ccncc2)=Nc2ccccc2N1,-,-,-,-,-,-,.
CSc1ccccc1NC(=O)C(=O)c1c[nH]c2ccccc12,-,-,-,-,-,-,.
SMILES,RBBP9 inh,Wee1 stabilizer,TNF death inh,PfM18AAP inh,p97 inhibitor,L929 necroptosis,p97 inh conf
COc1cc(/C=c2\sc3n(c2=O)C(c2ccccc2)C(c2ccccc2)=NN=3)ccc1O (centres undefined),-,-,-,-,16.2,-,-
CCOC(=O)CCCNC(=O)CN1C(=O)NC(c2ccccc2)(c2ccccc2)C1=O,.,.,.,-,.,.,.
COc1ccccc1-c1nnc(Sc2nc([N+](=O)[O-])nn2C)o1,-,-,-,-,15.6,-,23.5
O=c1[nH]c2cc3c(cc2cc1CN(CCO)S(=O)(=O)c1ccccc1)OCCO3,-,-,-,-,-,-,.
O=C(CN1CCC(n2nnc3cc(C(F)(F)F)ccc32)CC1)Nc1ccc2c(c1)CCC2,-,-,-,-,-,-,.
C#CCOCCOCCOCCNc1nc(N2CCN(C(=O)[C@H](Cc3ccc(O)cc3)n3cc([C@@H](N)C(C)CC)nn3)CC2)nc(N2CCN(C(=O)[C@H](Cc3cc4ccccc4[nH]3)n3cc([C@@H](N)C(C)CC)nn3)CC2)n1 (some centres undefined),-,-,-,-,25.4,-,-
Cc1cc(O)c(C=O)c2c1C(=O)Oc1c(CO)c(O)c3c(c1O2)C(O)OC3=O (centres undefined),31.6,-,-,-,64.1,-,24.3
COc1cc(CCC(=O)Nc2nccs2)cc(OC)c1OC,.,.,.,-,.,.,.
CCSCCOC(=O)C1=C(C)N(C)C(=O)NC1c1ccc2c(c1)OCO2 (centres undefined),.,.,.,-,.,.,.
N#Cc1cc2ccc(N3CCOCC3)cc2cc1C#N,-,-,-,-,15,-,19
Cc1ccc(C2CC(=O)NC(SCc3ccccc3)=C2C#N)cc1 (centres undefined),-,-,-,-,-,-,.
Cc1c(/C=N/Nc2nc3ccccc3[nH]2)c2ccccc2n1C,-,-,-,-,24.4,-,17.2
COc1ccc(C)c2sc(N3CCCC3)nc12,-,-,-,-,-,-,.
COc1cc(/C=C2/CC/C(=C/c3ccc(O)c(OC)c3)C2=O)ccc1O,-,10,-,-,35,-,17
N#C/C(=C/c1ccco1)C(N)=S,-,-,-,-,27.4,-,-
Cc1cc(NC(=O)CCC(=O)N(CC(=O)NCC2CCCO2)c2ccc(C(C)C)cc2)no1 (centres undefined),.,.,.,-,.,.,.
CC(=O)OCCCN1C(=O)c2cccc3cc(Br)cc(c23)C1=O,.,.,.,-,.,.,.
CCOc1cc(C(c2c(C)[nH][nH]c2=O)c2c(C)[nH][nH]c2=O)cc([N+](=O)[O-])c1O,.,.,.,-,.,.,.
CC(C)(C)OC(=O)N1CCC[C@H]1C(=O)O,.,.,.,-,.,.,.
O/N=C\c1cnc(N2CCN(c3ccccc3)CC2)s1,.,.,.,-,.,.,.
Cc1ccc(-c2nc3c(c(=O)c4ccccc4n3C)c(=O)n2Cc2ccco2)cc1,-,-,-,-,48.2,-,16.5
Cc1c(C(=O)N/N=C/c2cccs2)nc2ccccn12,-,-,-,-,-,-,.
O=C(CSc1nc2ccccc2s1)Nc1cc(S(=O)(=O)N2CCOCC2)ccc1O,-,-,-,-,17,-,-
COc1cc(/C=C2/SC(=Nc3ccc(O)cc3)NC2=O)ccc1O,-,-,-,-,25,-,31
Cc1[nH]c2ccccc2c1C(=O)COC(=O)C1CCC1,.,.,.,-,.,.,.
O=C(NCCC1CC1(Cl)Cl)Nc1ccccc1 (centres undefined),-,-,-,-,23.4,-,-
